{"source": "the M2OR odorant receptor database", "conditions_in_all_cases": "stereoisomer not certain", "key": {"UniProt Q7TRX0": {"biological_target": "T1, UniProt Q7TRX0", "T1 sequence (whole entry)": "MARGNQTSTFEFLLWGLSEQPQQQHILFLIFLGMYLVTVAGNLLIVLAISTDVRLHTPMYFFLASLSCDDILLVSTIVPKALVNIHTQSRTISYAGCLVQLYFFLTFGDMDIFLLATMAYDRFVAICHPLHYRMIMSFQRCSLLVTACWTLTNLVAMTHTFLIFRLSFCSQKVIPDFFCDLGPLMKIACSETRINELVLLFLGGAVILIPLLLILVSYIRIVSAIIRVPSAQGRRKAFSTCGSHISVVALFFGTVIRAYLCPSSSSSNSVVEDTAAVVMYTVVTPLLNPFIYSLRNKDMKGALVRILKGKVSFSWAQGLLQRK", "outline": "(§1)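 Whether a receptor–molecule pair is responsive (active) rests on the original authors' judgment that its measured signal was statistically different from baseline. Pairs without that judgment are non-responsive (inactive). Sources used varied assay methods, commonly transient luciferase assays in mammalian cell lines.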"}, "UniProt Q7TRW1": {"biological_target": "T2, UniProt Q7TRW1", "T2 sequence (whole entry)": "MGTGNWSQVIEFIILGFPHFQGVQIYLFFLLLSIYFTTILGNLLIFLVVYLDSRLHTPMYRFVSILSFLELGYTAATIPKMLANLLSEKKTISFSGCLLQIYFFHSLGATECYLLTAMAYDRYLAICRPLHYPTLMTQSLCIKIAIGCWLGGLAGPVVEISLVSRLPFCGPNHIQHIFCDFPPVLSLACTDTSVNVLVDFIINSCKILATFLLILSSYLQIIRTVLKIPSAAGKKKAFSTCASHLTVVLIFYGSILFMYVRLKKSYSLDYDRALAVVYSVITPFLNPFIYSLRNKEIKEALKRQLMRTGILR", "outline": "as §1"}, "UniProt Q8VEU7": {"biological_target": "T3, UniProt Q8VEU7", "T3 sequence (whole entry)": "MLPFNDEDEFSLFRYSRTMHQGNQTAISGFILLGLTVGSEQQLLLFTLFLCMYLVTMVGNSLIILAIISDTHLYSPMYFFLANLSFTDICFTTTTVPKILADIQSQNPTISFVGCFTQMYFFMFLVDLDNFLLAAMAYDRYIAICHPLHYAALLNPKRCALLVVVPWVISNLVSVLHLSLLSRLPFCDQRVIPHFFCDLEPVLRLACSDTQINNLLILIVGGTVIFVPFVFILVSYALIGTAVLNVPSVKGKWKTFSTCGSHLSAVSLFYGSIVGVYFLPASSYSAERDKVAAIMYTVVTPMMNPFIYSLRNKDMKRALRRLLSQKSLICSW", "outline": "as §1"}, "UniProt Q8VF05": {"biological_target": "T4, UniProt Q8VF05", "T4 sequence (whole entry)": "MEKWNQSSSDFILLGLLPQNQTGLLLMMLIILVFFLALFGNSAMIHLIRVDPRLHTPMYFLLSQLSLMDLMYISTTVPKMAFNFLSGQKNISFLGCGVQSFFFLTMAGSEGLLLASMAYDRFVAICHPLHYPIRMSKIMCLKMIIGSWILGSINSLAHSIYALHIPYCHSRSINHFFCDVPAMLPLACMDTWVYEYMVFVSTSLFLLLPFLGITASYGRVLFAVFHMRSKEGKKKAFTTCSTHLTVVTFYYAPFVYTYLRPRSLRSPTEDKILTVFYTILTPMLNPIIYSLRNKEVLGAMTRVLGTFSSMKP", "outline": "as §1"}, "UniProt Q7TS17": {"biological_target": "UniProt Q7TS17", "sequence (Q7TS17 as listed by the source)": "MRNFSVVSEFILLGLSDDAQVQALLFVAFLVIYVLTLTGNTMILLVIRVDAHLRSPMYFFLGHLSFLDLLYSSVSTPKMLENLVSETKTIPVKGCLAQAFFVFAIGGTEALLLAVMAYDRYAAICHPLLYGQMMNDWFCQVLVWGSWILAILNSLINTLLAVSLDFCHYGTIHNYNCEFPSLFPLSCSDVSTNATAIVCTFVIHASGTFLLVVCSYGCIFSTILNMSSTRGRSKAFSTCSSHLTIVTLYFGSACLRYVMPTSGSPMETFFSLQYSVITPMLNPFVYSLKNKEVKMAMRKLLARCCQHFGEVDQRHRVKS", "outline": "as §1"}, "UniProt Q7TS37": {"biological_target": "UniProt Q7TS37", "sequence (Q7TS37 as listed by the source)": "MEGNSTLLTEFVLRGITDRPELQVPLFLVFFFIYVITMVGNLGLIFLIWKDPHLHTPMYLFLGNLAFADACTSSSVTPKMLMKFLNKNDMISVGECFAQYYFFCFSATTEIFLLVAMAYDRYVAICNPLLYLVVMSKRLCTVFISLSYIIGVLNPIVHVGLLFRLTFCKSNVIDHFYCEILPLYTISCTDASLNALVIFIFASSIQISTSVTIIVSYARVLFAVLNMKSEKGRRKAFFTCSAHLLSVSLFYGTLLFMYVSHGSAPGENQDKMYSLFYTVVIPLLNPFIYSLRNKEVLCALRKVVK", "outline": "as §1"}, "UniProt Q7TS40": {"biological_target": "UniProt Q7TS40", "sequence (Q7TS40 as listed by the source)": "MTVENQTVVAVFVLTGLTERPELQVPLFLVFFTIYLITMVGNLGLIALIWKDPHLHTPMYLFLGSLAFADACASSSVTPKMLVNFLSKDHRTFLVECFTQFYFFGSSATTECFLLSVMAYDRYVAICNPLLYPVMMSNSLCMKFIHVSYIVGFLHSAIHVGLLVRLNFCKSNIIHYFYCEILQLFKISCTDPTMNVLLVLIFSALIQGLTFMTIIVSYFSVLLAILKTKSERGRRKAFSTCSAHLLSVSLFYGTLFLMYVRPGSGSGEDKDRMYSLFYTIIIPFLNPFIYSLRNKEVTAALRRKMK", "outline": "as §1"}}}
{"smiles": "CCC(C)c1nccnc1OC", "note": "(stereo not drawn)", "values": [{"measurement": "odorant receptor agonist call", "setting": "UniProt Q7TRX0", "result": "inactive"}]}
{"smiles": "CCCCCCC(=O)OCCCC", "values": [{"measurement": "odorant receptor agonist call", "setting": "UniProt Q7TRX0", "result": "inactive"}]}
{"smiles": "CCC(C(=O)O)c1ccccc1", "note": "(stereo not drawn)", "values": [{"measurement": "odorant receptor agonist call", "setting": "UniProt Q7TRW1", "result": "inactive"}, {"measurement": "odorant receptor agonist call", "setting": "UniProt Q8VEU7", "result": "inactive"}, {"measurement": "odorant receptor agonist call", "setting": "UniProt Q8VF05", "result": "inactive"}]}
{"smiles": "CC(C)CCN", "values": [{"measurement": "odorant receptor agonist call", "setting": "UniProt Q7TRX0", "result": "inactive"}]}
{"smiles": "CCOC(=O)C(C)C", "values": [{"measurement": "odorant receptor agonist call", "setting": "UniProt Q7TRW1", "result": "inactive"}, {"measurement": "odorant receptor agonist call", "setting": "UniProt Q7TRX0", "result": "inactive"}, {"measurement": "odorant receptor agonist call", "setting": "UniProt Q8VEU7", "result": "inactive"}, {"measurement": "odorant receptor agonist call", "setting": "UniProt Q8VF05", "result": "active"}]}
{"smiles": "C=C(C)C1CCC(C)C(=O)C1", "note": "(stereo not drawn)", "values": [{"measurement": "odorant receptor agonist call", "setting": "UniProt Q7TRW1", "result": "inactive"}, {"measurement": "odorant receptor agonist call", "setting": "UniProt Q7TRX0", "result": "inactive"}, {"measurement": "odorant receptor agonist call", "setting": "UniProt Q8VEU7", "result": "inactive"}, {"measurement": "odorant receptor agonist call", "setting": "UniProt Q8VF05", "result": "active"}]}
{"smiles": "CCCCCC=CCCC=O", "values": [{"measurement": "odorant receptor agonist call", "setting": "UniProt Q7TRX0", "result": "inactive"}]}
{"smiles": "O=c1ccc2ccccc2o1", "values": [{"measurement": "odorant receptor agonist call", "setting": "UniProt Q7TRW1", "result": "inactive"}, {"measurement": "odorant receptor agonist call", "setting": "UniProt Q7TS17", "result": "active"}, {"measurement": "odorant receptor agonist call", "setting": "UniProt Q7TS37", "result": "active"}, {"measurement": "odorant receptor agonist call", "setting": "UniProt Q7TS40", "result": "inactive"}, {"measurement": "odorant receptor agonist call", "setting": "UniProt Q8VEU7", "result": "inactive"}, {"measurement": "odorant receptor agonist call", "setting": "UniProt Q8VF05", "result": "inactive"}]}
{"smiles": "CCCCCCCCCS", "values": [{"measurement": "odorant receptor agonist call", "setting": "UniProt Q7TRW1", "result": "inactive"}, {"measurement": "odorant receptor agonist call", "setting": "UniProt Q7TRX0", "result": "inactive"}, {"measurement": "odorant receptor agonist call", "setting": "UniProt Q8VEU7", "result": "inactive"}, {"measurement": "odorant receptor agonist call", "setting": "UniProt Q8VF05", "result": "inactive"}]}
{"smiles": "CCCCCCCCCC(=O)[O-].[H+]", "values": [{"measurement": "odorant receptor agonist call", "setting": "UniProt Q7TRW1", "result": "inactive"}, {"measurement": "odorant receptor agonist call", "setting": "UniProt Q7TRX0", "result": "inactive"}, {"measurement": "odorant receptor agonist call", "setting": "UniProt Q8VEU7", "result": "inactive"}, {"measurement": "odorant receptor agonist call", "setting": "UniProt Q8VF05", "result": "inactive"}]}
{"smiles": "CC(C)=CCCC(C)=CCOC(=O)C(C)C", "values": [{"measurement": "odorant receptor agonist call", "setting": "UniProt Q7TRX0", "result": "inactive"}]}
{"smiles": "CCCCCCC(C=O)=Cc1ccccc1", "values": [{"measurement": "odorant receptor agonist call", "setting": "UniProt Q7TRX0", "result": "inactive"}]}
{"smiles": "CCCCOC(=O)C(C)OC(=O)CCC", "note": "(stereo not drawn)", "values": [{"measurement": "odorant receptor agonist call", "setting": "UniProt Q7TRW1", "result": "inactive"}, {"measurement": "odorant receptor agonist call", "setting": "UniProt Q8VEU7", "result": "inactive"}, {"measurement": "odorant receptor agonist call", "setting": "UniProt Q8VF05", "result": "inactive"}]}
{"smiles": "CC(CC=O)CCCC(C)(C)O", "note": "(stereo not drawn)", "values": [{"measurement": "odorant receptor agonist call", "setting": "UniProt Q7TRX0", "result": "inactive"}]}
{"smiles": "CCCCCOC(=O)CCCCC", "values": [{"measurement": "odorant receptor agonist call", "setting": "UniProt Q7TRW1", "result": "inactive"}, {"measurement": "odorant receptor agonist call", "setting": "UniProt Q7TRX0", "result": "inactive"}, {"measurement": "odorant receptor agonist call", "setting": "UniProt Q8VEU7", "result": "inactive"}, {"measurement": "odorant receptor agonist call", "setting": "UniProt Q8VF05", "result": "inactive"}]}
{"smiles": "CCCC(=O)C(C)=O", "values": [{"measurement": "odorant receptor agonist call", "setting": "UniProt Q7TRW1", "result": "inactive"}, {"measurement": "odorant receptor agonist call", "setting": "UniProt Q7TRX0", "result": "inactive"}, {"measurement": "odorant receptor agonist call", "setting": "UniProt Q8VEU7", "result": "inactive"}, {"measurement": "odorant receptor agonist call", "setting": "UniProt Q8VF05", "result": "active"}]}
{"smiles": "CCC(=O)O", "values": [{"measurement": "odorant receptor agonist call", "setting": "UniProt Q7TRW1", "result": "inactive"}, {"measurement": "odorant receptor agonist call", "setting": "UniProt Q7TRX0", "result": "inactive"}, {"measurement": "odorant receptor agonist call", "setting": "UniProt Q8VEU7", "result": "inactive"}, {"measurement": "odorant receptor agonist call", "setting": "UniProt Q8VF05", "result": "inactive"}]}
{"smiles": "OCCc1ccccc1", "values": [{"measurement": "odorant receptor agonist call", "setting": "UniProt Q7TRX0", "result": "inactive"}]}
{"smiles": "CCCCC(=O)CC", "values": [{"measurement": "odorant receptor agonist call", "setting": "UniProt Q7TRW1", "result": "inactive"}, {"measurement": "odorant receptor agonist call", "setting": "UniProt Q7TRX0", "result": "inactive"}, {"measurement": "odorant receptor agonist call", "setting": "UniProt Q8VEU7", "result": "inactive"}, {"measurement": "odorant receptor agonist call", "setting": "UniProt Q8VF05", "result": "active"}]}
{"smiles": "C=C1C2CCC(C2)C1(C)C", "note": "(stereo not drawn)", "values": [{"measurement": "odorant receptor agonist call", "setting": "UniProt Q7TRX0", "result": "inactive"}]}
